This is a sample that favours compounds with a hit; in the whole collection about 4.6% have one here.
Arrestin-AP2 inh: blocks beta-arrestin peptide binding to AP2 adaptin; FITC-arrestin peptide / GST-AP2 beads, flow cytometry; AP2 beta2 appendage carries R879A mutation; 0.31% of 340,000 active; inhibition, % at 10 µM; AID 504490;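 active = inhibition above a set limit, near 3 SD of compounds lacking own fluorescence, cut at about 54% in these data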;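 note: plate controls were DMSO wells for no effect and 5 µM unlabelled arrestin peptide for full effect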
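test system = AP2 appendage R879A on GSH beads | buffer or medium = PBS plus Tween 20 (0.05%) and BSA (0.1%) | incubation = 12 min plus 1 h, RT | detection = bead flow cytometry, FITC channel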
Pemphigus Ab inh: blocks pemphigus antibody binding to human desmoglein-3. P32926. DSG3-coupled beads, scFv-anti-DSG3-GFP binding, flow cytometry; hits give low values. binding (percent of control), % at 10 µM. 0.48% of 310,000 active. AID 588358;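 active = binding more than 3 SD below its plate's average and above zero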;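 note: hits lower antibody fragment binding to DSG3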
Target sequence (P32926 whole entry, looked up, the tested form may be a part): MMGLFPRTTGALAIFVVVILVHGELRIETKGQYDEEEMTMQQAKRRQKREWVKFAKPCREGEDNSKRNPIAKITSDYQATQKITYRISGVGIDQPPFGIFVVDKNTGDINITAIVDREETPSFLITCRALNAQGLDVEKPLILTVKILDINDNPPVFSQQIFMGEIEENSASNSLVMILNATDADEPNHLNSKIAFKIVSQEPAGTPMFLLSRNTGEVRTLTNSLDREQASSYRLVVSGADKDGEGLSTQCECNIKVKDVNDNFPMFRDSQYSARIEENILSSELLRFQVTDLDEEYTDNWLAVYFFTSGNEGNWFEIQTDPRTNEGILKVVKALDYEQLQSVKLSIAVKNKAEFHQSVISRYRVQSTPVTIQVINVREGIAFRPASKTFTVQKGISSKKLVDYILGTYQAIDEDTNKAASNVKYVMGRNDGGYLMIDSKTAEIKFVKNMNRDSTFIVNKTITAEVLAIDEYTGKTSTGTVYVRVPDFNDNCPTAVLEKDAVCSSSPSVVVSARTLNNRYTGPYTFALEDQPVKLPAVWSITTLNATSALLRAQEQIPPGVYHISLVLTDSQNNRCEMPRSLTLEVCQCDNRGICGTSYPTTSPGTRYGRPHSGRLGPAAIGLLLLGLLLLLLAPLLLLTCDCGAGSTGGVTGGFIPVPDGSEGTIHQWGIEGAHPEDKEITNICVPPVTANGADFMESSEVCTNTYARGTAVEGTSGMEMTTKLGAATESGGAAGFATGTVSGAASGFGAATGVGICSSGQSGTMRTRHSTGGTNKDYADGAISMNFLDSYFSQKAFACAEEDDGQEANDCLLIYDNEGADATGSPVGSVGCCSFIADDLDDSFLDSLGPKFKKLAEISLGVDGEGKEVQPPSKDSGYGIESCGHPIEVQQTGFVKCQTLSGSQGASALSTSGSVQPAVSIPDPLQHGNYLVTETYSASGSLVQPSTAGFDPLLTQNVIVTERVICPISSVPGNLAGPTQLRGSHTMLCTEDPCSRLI
NLRP3 yeast inh: inhibitors of NALP3 inflammasome in yeast; 0.39% of 330,000 active; inhibition, % at 10 µM; Yeast reconstituted NLRP3/ASC/caspase-1, beta-gal luminescence, 24 h; AID 2825;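 active = inhibition of 50% or more; inactive = inhibition below 50%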;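 note: plate controls were induced DMSO wells for no effect and uninduced yeast grown without galactose for full effect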
ALR H2O2 inh: human ALR oxidase inhibition via reduced H2O2; AID 485317; purified ALR, DTT oxidation, H2O2 HRP-luminol luminescence; P55789; 3.8% of 290,000 active; inhibition, % (test concentration not listed);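 active = mean replicate inhibition above about 79%, with every replicate also reaching it, limit read from the data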
PolyA inh: yeast polyadenylation inhibition | S. cerevisiae SKY197-pL101 polyadenylation reporter, beta-gal luminescence; efflux-impaired pdr1/pdr3 knockout yeast; score 100 = 6 SD above DMSO | activity score, % at 12 µM | 0.02% of 300,000 active | AID 1875;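 active = lowest replicate activity score at least 50, where 100 means six control SD above control mean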;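 note: yeast exposed to compound for 9 h at 30 °C; higher score means more reporter readthrough which indicates perturbed polyadenylation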
NALP1 yeast inh: NALP1 inhibition; S. cerevisiae NALP1/ASC/caspase-1 growth, X-gal OD620, 72 h; inhibition, % at 10 µM; 0.61% of 280,000 active; AID 2071; in the data active = inhibition mostly above about 24%, no sharp cut-off; inactive = mostly below about 32%
Active calls of the source: *; · = no result given.

SMILES	Arrestin-AP2 inh	Pemphigus Ab inh	NLRP3 yeast inh	ALR H2O2 inh	PolyA inh	NALP1 yeast inh
O=C(C1CCC1)N1CCN(c2ccc(Cl)cc2)CC1	31	92	11	93*	1	-4
COc1ccccc1CNC(=O)c1cc(-c2ccccc2C)n(CC2CC(c3cccc([N+](=O)[O-])c3)=NO2)n1 (configuration not stated)	8	101	11	0	·	·
CC(=O)NC1=C(Nc2ccc(N(C)C)cc2)C(=O)c2ccccc2C1=O	8	94	31	100*	-14	0
CCCCCn1c(N2CCCC2)nc2c1c(=O)n(C)c(=O)n2C	-2	100	32	98*	29	8
CCOC(=O)c1ccc(NC(=O)CSc2nc3sc(C(=O)O)c(C)c3c(=O)[nH]2)cc1	17	101	14	98*	13	1
C/C(=N\NC(=O)c1cccc(N/N=C(\C)c2ccccc2)c1)c1ccccc1	5	101	·	87*	·	22
Cc1cccc(C(=O)NNC(=O)c2cccc(C)c2)c1	14	109	-2	-2	13	24
COc1ccc(-n2c(SCC(=O)Nc3nccs3)nnc2-c2ccc(Cl)cc2)cc1	16	-1.0*	·	·	·	·
CN(C)c1ccc(NC(=O)CSCc2nc3c(nnn3Cc3ccc(F)cc3)c(=O)[nH]2)cc1	0	99	2	·	-12	-8
COc1ccc(C)cc1NC(=O)CSc1nnc(-c2ccccn2)n1Cc1ccco1	-4	102	-14	1	-3	3
COCCNC(=S)N/N=C/c1ccc([N+](=O)[O-])cc1	-1	100	-5	·	-4	-4
O=C(O/N=C/c1ccc(Br)cc1)c1ccc(F)cc1	14	118	3	-6	3	·
O=S(=O)(c1ccc2c(c1)CCCN2)N1CCCCC1	-5	·	9	9	·	·
COc1cc(OC)cc(C(=O)O/N=C(\N)c2cccc(C)c2)c1	-10	101	27	-1	-9	43*
FC(F)(F)C(F)(F)c1nc2nc(Cl)c(Cl)nc2[nH]1	·	104	·	·	·	·
CCCC1OC(c2ccco2)OCC1CC (configuration not stated)	8	97	·	·	·	·
O=C(CCN1C(=O)/C(=C/c2cccc(Br)c2)SC1=S)Nc1cccnc1	-11	83	8	-7	14	8
O=C(COC(=O)c1ccc([N+](=O)[O-])o1)NCc1ccccc1	19	·	11	-27	·	·
CC1(C)Nc2ccccc2N(CC(=O)N2CCCCC2)C1=O	24	97	-6	98*	6	2
CN1CCc2c(sc(NC(=O)c3ccco3)c2C(N)=O)C1	27	·	20	11	6	12
Cc1cccnc1Nc1nc(-c2ccc(O)cc2O)cs1	2	·	16	77*	-5	-33
COc1cc(/C=N\NC(=O)CC(=O)NCCc2ccccc2)ccc1O	3	104	-33	99*	1	-20
Cc1ccc(NC(=O)COc2cccc3c2OC(C)(C)C3)c(O)c1	-5	101	33	48	·	·
S=C(NCC1CCCO1)Nc1cccc(Cl)c1 (configuration not stated)	-12	100	-5	-6	-15	-7
O=C(Cc1ccc2c(c1)OCCO2)N1CCN(S(=O)(=O)c2cccc(C(F)(F)F)c2)CC1	-1	95	8	90*	26	0
SMILES	Arrestin-AP2 inh	Pemphigus Ab inh	NLRP3 yeast inh	ALR H2O2 inh	PolyA inh	NALP1 yeast inh
CCc1nc(SCC(=O)Nc2nc3c(s2)CCCC3)c2ccccc2n1	13	·	4	99*	-1	13
CCOc1ccccc1NC(=S)N1CCN(c2cccc(OC)c2)CC1	-16	109	9	98*	14	-17
C/C(=N/NC(=O)CNC(=O)c1cccnc1)c1ccc(Cl)c(Cl)c1	2	91	2	4	5	2
CC1CC(C)CN(S(=O)(=O)c2ccc(NC(=O)[C@@H]3CCCN3C(=O)c3cccs3)cc2)C1 (some centres not stated)	6	106	5	-1	·	·
COc1cccc(/C=C2\SC(=S)N(NS(=O)(=O)c3ccc(C)cc3)C2=O)c1OC	-14	103	13	91*	-21	0
CCCSc1nc(N)nc2c1ncn2C1OC(CO)C(O)C1O (configuration not stated)	2	106	·	·	·	·
O=c1oc2ccccc2cc1-c1nc(-c2cccs2)cs1	25	88	12	-4	-15	-11
O=C(O)CCCC(=O)N1CCN(c2nc(-c3ccccc3)c3ccccc3n2)CC1	-8	99	21	77*	19	6
O=C(NC(=S)Nc1ccc(Cl)cn1)c1cc([N+](=O)[O-])ccc1N1CCOCC1	8	·	7	-9	22	1
CCOc1ccc(-c2nc(=S)[nH][nH]2)cc1	8	106	17	·	-6	3
COc1cc(C(=O)N[C@@H](Cc2c[nH]c3ccccc23)C(=O)O)cc(OC)c1OC	-6	99	5	·	14	4
COc1cc(/C=N/NC(=O)c2ccc(NS(=O)(=O)c3cccs3)cc2)cc(OC)c1O	5	113	-8	98*	·	·
O=[N+]([O-])c1ccccc1S(=O)(=O)N1CCN(Cc2ccccc2)CC1	18	111	10	-12	2	7
Cc1cccc(NC(=O)c2cccc(S(=O)(=O)N(C)C3CCCCC3)c2)n1	·	101	·	·	·	·
O=C(CC1SC(=O)NC1=O)Oc1ccc(/C=N/NC(=O)c2ccccc2O)cc1 (configuration not stated)	8	94	0	99*	6	-5
Cn1c(SCC(=O)Nc2ccc(Br)cc2)nc(O)cc1=O	-5	·	5	99*	12	·
COc1cc(/C=N/Nc2ccccc2[N+](=O)[O-])cc(OC)c1O	5	91	19	74	-28	-12
CN(C)C1=NCCN1CCC1CCCC1	2	98	20	0	0	7
NC(=O)c1c(NC(=O)CSc2nnc(-c3ccco3)n2-c2ccccc2)sc2c1CCC2	17	·	10	97*	0	-10
Cn1c(CNS(=O)(=O)c2ccc(Br)cc2)n[nH]c1=S	5	103	8	91*	5	-20
CCOC(=O)C(=NC1CCS(=O)(=O)C1)NNc1ccc(Br)cc1 (configuration not stated)	22	101	20	99*	5	19
Cc1ccccc1OCCCC(=O)Nc1nccs1	2	101	13	94*	15	-6
N#C/C(=N\Nc1cccc(C(F)(F)F)c1)C(=O)c1csc(-c2cccnc2)n1	-4	·	27	97*	-19	·
N#CNC(=Nc1ccccc1F)SCc1ccc(C(=O)O)cc1	3	98	5	99*	16	4
N#C/C(=C\c1cc(O)c(O)c(O)c1)C(N)=O	37	121	13	99*	-7	-9

Screening results from PubChem.
